Measured values published in ChEMBL document CHEMBL1139303, “One-pot synthesis of 5-phenylimino, 5-thieno or 5-oxo-1,2,3-dithiazoles and evaluation of their antimicrobial and antitumor activity” (2009).
Converted amounts (≈) assume the structure as drawn. The source made the active and inactive calls. No cut-off for these calls is given here.

Tests used:
Escherichia coli [1] = experiment: Antibacterial activity against Escherichia coli ATCC 25922 at 50 ug after 24 hrs by agar diffusion method; type: functional
Outline: (§1)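 Bacteria pre-grown 24 h on nutritive agar (tryptone soy agar for E. faecalis, L. inocua) at 37 °C (30 °C for E. faecalis, L. inocua, B. cereus). Agar well diffusion with 50 µg compound in 80% DMSO; 80% DMSO alone as control. Inhibition zone diameter averaged from triplicate, scored 6-9, 9-12, >12 mm.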

Pseudomonas aeruginosa = experiment: Antibacterial activity against Pseudomonas aeruginosa ATCC 27853 at 50 ug after 24 hrs by agar diffusion method; type: functional, organism-based; outline: as §1
Klebsiella pneumoniae = experiment: Antibacterial activity against Klebsiella pneumoniae CIP 53153 at 50 ug after 24 hrs by agar diffusion method; type: functional, organism-based; outline: as §1
Enterococcus faecalis = experiment: Antibacterial activity against Enterococcus faecalis CIP 103214 at 50 ug after 24 hrs by agar diffusion method; type: functional; outline: as §1
Staphylococcus aureus [2] = experiment: Antibacterial activity against Staphylococcus aureus ATCC 25923 at 50 ug after 24 hrs by agar diffusion method; type: functional; conditions: for zone of inhibition at 50 µg/disc: Staphylococcus aureus, ATCC 25923, 24 h, read-out: IZ; outline: as §1
Bacillus cereus [3] = experiment: Antibacterial activity against Bacillus cereus at 50 ug after 24 hrs by agar diffusion method; type: functional; conditions: for zone of inhibition at 50 µg/disc: read-out: IZ; outline: as §1
Listeria innocua = experiment: Antibacterial activity against Listeria innocua at 50 ug after 24 hrs by agar diffusion method; type: functional; outline: as §1
Candida albicans [4] = experiment: Antifungal activity against Candida albicans ATCC 10231 at 50 ug after 24 hrs by agar diffusion method; type: functional
Outline: (§2)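 Yeasts grown on yeast extract peptone dextrose medium at 30 °C for 24 h, then agar well diffusion with 50 µg compound in 80% DMSO; 80% DMSO alone as control. Averaged inhibition zone diameter from triplicate, scored 6-9, 9-12 or >12 mm.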

Nakaseomyces glabratus [5] = experiment: Antifungal activity against Candida glabrata DSM6425 at 50 ug after 24 hrs by agar diffusion method; type: functional; outline: as §2
Candida tropicalis [6] = experiment: Antifungal activity against Candida tropicalis DSM 1346 at 50 ug after 24 hrs by agar diffusion method; type: functional; outline: as §2
Pichia kudriavzevii = experiment: Antifungal activity against Issatchenkia orientalis DSM6128 at 50 ug after 24 hrs by agar diffusion method; type: functional, organism-based; outline: as §2
MCF7 = experiment: Antiproliferative activity against human MCF7 cells after 72 hrs by MTT assay; type: functional; conditions: MCF7, 72 h
Outline: (§3)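 5000 cells per well added to pre-equilibrated medium at 37 °C; compounds from 10^-3 M DMSO stocks, final 10^-5 M. After 72 h, MTT (5 g/L) for 4 h, formazan dissolved in DMSO, OD 550 nm. % growth inhibition vs 1% DMSO medium (0%) and 10% SDS lysis (100%); mean ± SEM, 24 measures, three independent experiments.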

MDA-MB-231 [7] = experiment: Antiproliferative activity against human MDA-MB-231 cells after 72 hrs by MTT assay; type: functional; conditions: MDA-MB-231, 72 h; outline: as §3
MDA-MB-231 [8] = experiment: Antiproliferative activity against human MDA-MB-231 cells at 10 uM after 72 hrs by MTT assay; type: functional; conditions: MDA-MB-231, 72 h; outline: as §3
Staphylococcus aureus [9] = experiment: Antibacterial activity against Staphylococcus aureus ATCC 25923 after 24 hrs by broth macrodilution method; type: functional; conditions: ATCC 25923, 24 h
Outline: (§4)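 Bacteria pre-grown 24 h on nutritive agar (tryptone soy agar for E. faecalis, L. inocua) at 37 °C (30 °C for E. faecalis, L. inocua, B. cereus). MIC and MBC determined by macro-dilution broth method; MBC = lowest concentration killing 99.99% of inoculum. Compounds in DMSO, max 2.13% solvent in cultures. Triplicate.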

Bacillus cereus [10] = experiment: Antibacterial activity against Bacillus cereus after 24 hrs by broth macrodilution method; type: functional; outline: as §4
Escherichia coli [11] = experiment: Antibacterial activity against Escherichia coli ATCC 25922 after 24 hrs by broth macrodilution method; type: functional; conditions: ATCC 25922, 24 h; outline: as §4
Candida albicans [12] = experiment: Antifungal activity against Candida albicans ATCC 10231 after 24 hrs by broth macrodilution method; type: functional; conditions: ATCC 10231, 24 h
Outline: (§5)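 Yeasts pre-grown on yeast extract peptone dextrose medium, 30 °C, 24 h. MIC and MFC by macro-dilution broth method; compounds in DMSO, max 2.13% solvent in cultures. Amphotericin B and fluconazole as references. MFC/MIC ratio computed; ≥4 taken as fungistatic. Triplicate.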

Nakaseomyces glabratus [13] = experiment: Antifungal activity against Candida glabrata DSM6425 after 24 hrs by broth macrodilution method; type: functional; conditions: DSM6425, 24 h; outline: as §5
Candida tropicalis [14] = experiment: Antifungal activity against Candida tropicalis DSM 1346 after 24 hrs by broth macrodilution method; type: functional; conditions: DSM 1346, 24 h; outline: as §5
Nakaseomyces glabratus [15] = experiment: Ratio of MFC to MIC against Candida glabrata DSM6425; type: functional; outline: as §5

SMILES	Activity (Escherichia coli [1])	Activity (Pseudomonas aeruginosa)	Activity (Klebsiella pneumoniae)	Activity (Enterococcus faecalis)	Activity (Staphylococcus aureus [2])	Activity (Bacillus cereus [3])	Activity (Listeria innocua)	Activity (Candida albicans [4])	Activity (Nakaseomyces glabratus [5])	Activity (Candida tropicalis [6])	Activity (Pichia kudriavzevii)	GI50 (MCF7) [µM]	GI50 (MDA-MB-231 [7]) [µM]	inhibition at 10 µM (MDA-MB-231 [8]) [%]	zone of inhibition at 50 µg/disc (Staphylococcus aureus [2]) [mm]	further results
S=c1ssnc1-c1cc2ccccc2o1	inactive	inactive	inactive	inactive	inactive	inactive	inactive	inactive	inactive	inactive	inactive	> 10	> 10	0		
Fc1ccc(-c2nss/c2=N\c2ccccc2)cc1	inactive	inactive	inactive	inactive	inactive	inactive	inactive	inactive	inactive	inactive	inactive	10	> 10	0		
Cc1nssc1=S	inactive	inactive	inactive	inactive		inactive	inactive	inactive	inactive	inactive	inactive	> 10	> 10	0	6	MBC (Staphylococcus aureus [9]): > 48 mg/L; MIC (Staphylococcus aureus [9]): 48 mg/L (≈ 322 µM)
Cc1nss/c1=N\c1ccccc1	inactive	inactive	inactive	inactive	inactive	inactive	inactive	inactive	inactive	inactive	inactive	> 10	> 10	0		
S=c1ssnc1-c1cccs1	inactive	inactive	inactive	inactive	inactive	inactive	inactive	inactive	inactive	inactive	inactive	> 10	> 10	0		
S=c1ssnc1-c1ccccc1	inactive	inactive	inactive	inactive			inactive	inactive	inactive	inactive	inactive	> 10	> 10	0	12	zone of inhibition at 50 µg/disc (Bacillus cereus [3]): 9 mm; MBC (Staphylococcus aureus [9]): > 48 mg/L; MIC (Staphylococcus aureus [9]): 32 mg/L (≈ 151 µM); MBC (Bacillus cereus [10]): > 48 mg/L; MIC (Bacillus cereus [10]): > 48 mg/L
Fc1ccc(-c2nssc2=S)cc1	inactive	inactive	inactive	inactive	inactive	inactive	inactive	inactive	inactive	inactive	inactive	> 10	> 10	0		
c1ccc(/N=c2\ssnc2-c2ccccc2)cc1	inactive	inactive	inactive	inactive		inactive	inactive	inactive	inactive	inactive	inactive	10	> 10	0	6	
O=c1ssnc1-c1ccccc1		inactive	inactive	inactive	inactive	inactive	inactive	inactive	inactive	inactive	inactive	> 10	> 10	0		zone of inhibition at 50 µg/disc (Escherichia coli [1]; ATCC 25922, 24 h, read-out: IZ): 6 mm; MBC (Escherichia coli [11]): > 48 mg/L; MIC (Escherichia coli [11]): > 48 mg/L
O=[N+]([O-])c1ccc(-c2nssc2=S)cc1	inactive	inactive	inactive	inactive		inactive	inactive	inactive	inactive	inactive	inactive	> 10	> 10	0	6	
CCOC(=O)c1nss/c1=N\c1ccccc1	inactive	inactive	inactive	inactive			inactive				inactive	> 10	> 10	0	6	zone of inhibition at 50 µg/disc (Bacillus cereus [3]): 6 mm; MBC (Staphylococcus aureus [9]): > 48 mg/L; MIC (Staphylococcus aureus [9]): 48 mg/L (≈ 180 µM); MBC (Bacillus cereus [10]): > 48 mg/L; MIC (Bacillus cereus [10]): 48 mg/L (≈ 180 µM); zone of inhibition at 50 µg/disc (Candida albicans [4]; ATCC 10231, 24 h, read-out: IZ): > 12 mm; zone of inhibition at 50 µg/disc (Nakaseomyces glabratus [5]; DSM6425, 24 h, read-out: IZ): 9 mm; zone of inhibition at 50 µg/disc (Candida tropicalis [6]; DSM 1346, 24 h, read-out: IZ): 9 mm; MFC (Candida albicans [12]): > 48 mg/L; MIC (Candida albicans [12]): 48 mg/L (≈ 180 µM); MFC (Nakaseomyces glabratus [13]): 48 mg/L (≈ 180 µM); MIC (Nakaseomyces glabratus [13]): 32 mg/L (≈ 120 µM); MFC (Candida tropicalis [14]): > 48 mg/L; MIC (Candida tropicalis [14]): 32 mg/L (≈ 120 µM); Ratio (Nakaseomyces glabratus [15]): 1.5
O=[N+]([O-])c1ccc(-c2nss/c2=N\c2ccccc2)cc1	inactive	inactive	inactive	inactive	inactive	inactive	inactive	inactive	inactive	inactive	inactive	10	> 10	0		
c1ccc(/N=c2\ssnc2-c2cccs2)cc1	inactive	inactive	inactive	inactive	inactive	inactive	inactive	inactive	inactive	inactive	inactive	> 10	> 10	0		
c1ccc(/N=c2\ssnc2-c2cc3ccccc3o2)cc1	inactive	inactive	inactive	inactive	inactive	inactive	inactive	inactive	inactive	inactive	inactive	10	> 10	0		
